Measurements published in ChEMBL document CHEMBL1944570, “Discovery of 4''-ether linked azithromycin-quinolone hybrid series: influence of the central linker on the antibacterial activity” (ACS Med Chem Lett, 2011).
≈ marks a conversion by molar mass, not a printed value.

Experiments:
Type in all cases: functional
Staphylococcus aureus [1] = assay: Antibacterial activity against ciprofloxacin-resistant Staphylococcus aureus by agar microdilution method
Summary of the method: (§1)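 MIC by agar microdilution following NCCLS standards; strains drawn from the PLIVA Research Institute culture collection. MIC reported in μg/mL.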

Staphylococcus aureus [2] = assay: Antibacterial activity against erythromycin-susceptible Staphylococcus aureus by agar microdilution method
Summary of the method: (§2)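 Agar microdilution MIC per NCCLS standards against strains from the Pliva Research Institute culture collection; values in µg/mL. Panel included erythromycin-susceptible strains and strains with inducible or constitutive MLS resistance.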

Staphylococcus aureus [3] = assay: Antibacterial activity against Staphylococcus aureus with inducible resistance to MLS by agar microdilution method; summary of the method: as §1
Staphylococcus aureus [4] = assay: Antibacterial activity against constitutive MLS resistant Staphylococcus aureus by agar microdilution method; summary of the method: as §1
Staphylococcus aureus [5] = assay: Antibacterial activity against efflux mediated macrolide resistant Staphylococcus aureus by agar microdilution method; summary of the method: as §1
Streptococcus pneumoniae [6] = assay: Antibacterial activity against erythromycin-susceptible Streptococcus pneumoniae by agar microdilution method; summary of the method: as §1
Streptococcus pneumoniae [7] = assay: Antibacterial activity against constitutive MLS resistant Streptococcus pneumoniae by agar microdilution method; summary of the method: as §1
Streptococcus pyogenes [8] = assay: Antibacterial activity against erythromycin-susceptible Streptococcus pyogenes by agar microdilution method; summary of the method: as §1
Streptococcus pyogenes [9] = assay: Antibacterial activity against Streptococcus pyogenes with inducible resistance to MLS by agar microdilution method; summary of the method: as §1
Streptococcus pyogenes [10] = assay: Antibacterial activity against constitutive MLS resistant Streptococcus pyogenes by agar microdilution method; summary of the method: as §1
Streptococcus pyogenes [11] = assay: Antibacterial activity against efflux mediated macrolide resistant Streptococcus pyogenes by agar microdilution method; summary of the method: as §1
Haemophilus influenzae = assay: Antibacterial activity against Haemophilus influenzae B0529 by agar microdilution method; summary of the method: as §2
Moraxella catarrhalis = assay: Antibacterial activity against Moraxella catarrhalis by agar microdilution method; summary of the method: as §2
Streptococcus pneumoniae [12] = assay: Antibacterial activity against efflux mediated macrolide resistant Streptococcus pneumoniae by agar microdilution method; summary of the method: as §1

Row | Structure (SMILES) | MIC (Staphylococcus aureus [1]) | MIC (Staphylococcus aureus [2]) | MIC (Staphylococcus aureus [3]) | MIC (Staphylococcus aureus [4]) | MIC (Staphylococcus aureus [5]) | MIC (Streptococcus pneumoniae [6]) | MIC (Streptococcus pneumoniae [7]) | MIC (Streptococcus pyogenes [8]) | MIC (Streptococcus pyogenes [9]) | MIC (Streptococcus pyogenes [10]) | MIC (Streptococcus pyogenes [11]) | MIC (Haemophilus influenzae) | MIC (Moraxella catarrhalis) | MIC (Streptococcus pneumoniae [12])
1 | CCOC(=O)c1cn(CC)c2ccc(N3CCN(CCO[C@H]4[C@H](C)O[C@@H](O[C@H]5[C@H](C)[C@@H](O[C@@H]6O[C@H](C)C[C@H](N(C)C)[C@H]6O)[C@](C)(O)C[C@@H](C)CN(C)[C@H](C)[C@H]6OC(=O)O[C@]6(C)[C@@H](CC)OC(=O)[C@@H]5C)C[C@@]4(C)OC)CC3)cc2c1=O | ≥ 64 µg/mL | 0.5 µg/mL (≈ 0.442 µM) | 64 µg/mL (≈ 56.6 µM) | > 64 µg/mL | 8 µg/mL (≈ 7.08 µM) | ≤ 0.125 µg/mL | 64 µg/mL (≈ 56.6 µM) | ≤ 0.125 µg/mL | 1 µg/mL (≈ 0.885 µM) | 64 µg/mL (≈ 56.6 µM) | 16 µg/mL (≈ 14.2 µM) | 1 µg/mL (≈ 0.885 µM) | 0.25 µg/mL (≈ 0.221 µM) | 
2 | CC[C@H]1OC(=O)[C@H](C)[C@@H](O[C@H]2C[C@@](C)(OC)[C@@H](OCCN3CCN(c4ccc5c(c4)c(=O)c(C(=O)O)cn5CC)CC3)[C@H](C)O2)[C@H](C)[C@@H](O[C@@H]2O[C@H](C)C[C@H](N(C)C)[C@H]2O)[C@](C)(O)C[C@@H](C)CN(C)[C@H](C)[C@H]2OC(=O)O[C@@]21C | ≥ 64 µg/mL | 1 µg/mL (≈ 0.907 µM) | 16 µg/mL (≈ 14.5 µM) | 32 µg/mL (≈ 29 µM) | 2 µg/mL (≈ 1.81 µM) | ≤ 0.125 µg/mL | 32 µg/mL (≈ 29 µM) | 0.25 µg/mL (≈ 0.227 µM) | 4 µg/mL (≈ 3.63 µM) | 32 µg/mL (≈ 29 µM) | 4 µg/mL (≈ 3.63 µM) | 2 µg/mL (≈ 1.81 µM) | 4 µg/mL (≈ 3.63 µM) | 
3 | CC[C@H]1OC(=O)[C@H](C)[C@@H](O[C@H]2C[C@@](C)(OC)[C@@H](OCCNCCNc3cc4c(=O)c(C(=O)O)cn(C5CC5)c4cc3Cl)[C@H](C)O2)[C@H](C)[C@@H](O[C@@H]2O[C@H](C)C[C@H](N(C)C)[C@H]2O)[C@](C)(O)C[C@@H](C)CN(C)[C@H](C)[C@H]2OC(=O)O[C@@]21C | ≥ 64 µg/mL | 2 µg/mL (≈ 1.78 µM) | 64 µg/mL (≈ 57 µM) | > 64 µg/mL | 4 µg/mL (≈ 3.56 µM) | ≤ 0.125 µg/mL | 64 µg/mL (≈ 57 µM) | ≤ 0.125 µg/mL | 0.5 µg/mL (≈ 0.445 µM) | 2 µg/mL (≈ 1.78 µM) | 0.5 µg/mL (≈ 0.445 µM) | 2 µg/mL (≈ 1.78 µM) | 0.25 µg/mL (≈ 0.223 µM) | 
4 | CC[C@H]1OC(=O)[C@H](C)[C@@H](O[C@H]2C[C@@](C)(OC)[C@@H](OCCNCCNc3cc4c(cc3F)c(=O)c(C(=O)O)cn4C3CC3)[C@H](C)O2)[C@H](C)[C@@H](O[C@@H]2O[C@H](C)C[C@H](N(C)C)[C@H]2O)[C@](C)(O)C[C@@H](C)CN(C)[C@H](C)[C@H]2OC(=O)O[C@@]21C | ≥ 64 µg/mL | 4 µg/mL (≈ 3.62 µM) | 64 µg/mL (≈ 57.8 µM) | > 64 µg/mL | 4 µg/mL (≈ 3.62 µM) | ≤ 0.125 µg/mL | 64 µg/mL (≈ 57.8 µM) | ≤ 0.125 µg/mL | 0.25 µg/mL (≈ 0.226 µM) | 8 µg/mL (≈ 7.23 µM) | 4 µg/mL (≈ 3.62 µM) | 4 µg/mL (≈ 3.62 µM) | 0.5 µg/mL (≈ 0.452 µM) | 0.25 µg/mL (≈ 0.226 µM)
5 | CC[C@H]1OC(=O)[C@H](C)[C@@H](O[C@H]2C[C@@](C)(OC)[C@@H](OCCNCCOCCNc3cc4c(cc3F)c(=O)c(C(=O)O)cn4C3CC3)[C@H](C)O2)[C@H](C)[C@@H](O[C@@H]2O[C@H](C)C[C@H](N(C)C)[C@H]2O)[C@](C)(O)C[C@@H](C)CN(C)[C@H](C)[C@H]2OC(=O)O[C@@]21C | ≥ 64 µg/mL | 8 µg/mL (≈ 6.95 µM) | 64 µg/mL (≈ 55.6 µM) | > 64 µg/mL | 64 µg/mL (≈ 55.6 µM) | ≤ 0.125 µg/mL | 16 µg/mL (≈ 13.9 µM) | ≤ 0.125 µg/mL | 1 µg/mL (≈ 0.869 µM) | 32 µg/mL (≈ 27.8 µM) | 4 µg/mL (≈ 3.48 µM) | 4 µg/mL (≈ 3.48 µM) | 0.5 µg/mL (≈ 0.435 µM) | 
6 | CC[C@H]1OC(=O)[C@H](C)[C@@H](O[C@H]2C[C@@](C)(OC)[C@@H](OCCNCCOCCOCCNc3cc4c(=O)c(C(=O)O)cn(C5CC5)c4cc3Cl)[C@H](C)O2)[C@H](C)[C@@H](O[C@@H]2O[C@H](C)C[C@H](N(C)C)[C@H]2O)[C@](C)(O)C[C@@H](C)CN(C)[C@H](C)[C@H]2OC(=O)O[C@@]21C | ≥ 64 µg/mL | 2 µg/mL (≈ 1.65 µM) | 64 µg/mL (≈ 52.9 µM) | 32 µg/mL (≈ 26.4 µM) | 2 µg/mL (≈ 1.65 µM) | ≤ 0.125 µg/mL | 64 µg/mL (≈ 52.9 µM) | ≤ 0.125 µg/mL |  | 1 µg/mL (≈ 0.826 µM) | 0.5 µg/mL (≈ 0.413 µM) | 1 µg/mL (≈ 0.826 µM) | 0.5 µg/mL (≈ 0.413 µM) | 
7 | CC[C@H]1OC(=O)[C@H](C)[C@@H](O[C@H]2C[C@@](C)(OC)[C@@H](OCCN3CCN(c4ccc5c(c4)c(=O)c(C(=O)O)cn5CC)CC3)[C@H](C)O2)[C@H](C)[C@@H](O[C@@H]2O[C@H](C)C[C@H](N(C)C)[C@H]2O)[C@](C)(O)C[C@@H](C)CN(C)[C@H](C)[C@@H](O)[C@]1(C)O | ≥ 64 µg/mL | 2 µg/mL (≈ 1.86 µM) | 64 µg/mL (≈ 59.5 µM) | 64 µg/mL (≈ 59.5 µM) | 4 µg/mL (≈ 3.72 µM) | ≤ 0.125 µg/mL | 64 µg/mL (≈ 59.5 µM) | ≤ 0.125 µg/mL | 0.25 µg/mL (≈ 0.232 µM) | 64 µg/mL (≈ 59.5 µM) | 0.5 µg/mL (≈ 0.465 µM) | 8 µg/mL (≈ 7.43 µM) | 4 µg/mL (≈ 3.72 µM) | 
